Common to all, as to assay type: functional
Assay [1] has as its system Candida albicans. Nature of the assay: Antifungal activity against fluconazole-sensitive Candida albicans ATCC SC5314 after 2 to 7 days by broth microdilution method. The procedure, abridged:
(§1)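 Broth microdilution in 96-well plates per NCCLS. Compounds and fluconazole reference dissolved in DMSO, serially diluted in growth medium, then inoculum suspension added, final concentrations 128 to 0.25 µg/mL (twofold series). Incubated at 32°C. MIC read visually after 2-7 d.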

Assay [2] concerns Candida albicans. In words: Antifungal activity against fluconazole-resistant Candida albicans 103 after 2 to 7 days by broth microdilution method. In a few lines:
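Broth microdilution per NCCLS. Compounds dissolved in DMSO, serially diluted in growth medium, then inoculum suspension added to give final concentrations of 128 to 0.25 µg/mL (twofold steps). Plates incubated at 32°C. MIC read by visual observation after 2-7 d. Fluconazole served as reference drug.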
(In broth dilution the organism is exposed to a series of concentrations in liquid medium.)

Another assay relates to Aspergillus fumigatus. Nature of the assay: Antifungal activity against Aspergillus fumigatus cgmcc 3.7795 after 2 to 7 days by broth microdilution method. The procedure, abridged: as §1
Another assay has as its system Candida tropicalis. Nature of the assay: Antifungal activity against Candida tropicalis cgmcc 2.3739 after 2 to 7 days by broth microdilution method. In a few lines: as §1
Assay [3] has as its system Candida albicans. In words: Antifungal activity against Candida albicans cpcc 400616 after 2 to 7 days by broth microdilution method. In a few lines:
as §1

A further assay concerns Cryptococcus neoformans. Nature of the assay: Antifungal activity against Cryptococcus neoformans cgmcc 2.3161 after 2 to 7 days by broth microdilution method. In a few lines:
as §1

≈ marks a conversion by molar mass, not a printed value.

With `ClC1=C(CN2CCCCC2)CSc2ccc(Br)cc21`, the MIC (usually the lowest concentration that inhibits growth of the organism) against Candida albicans [1] is 8 µg/mL (≈ 22.3 µM); in the assay on Candida albicans [2] it was 64 µg/mL (≈ 178 µM); with Aspergillus fumigatus it was above 128 µg/mL; against Candida tropicalis it was 128 µg/mL (≈ 357 µM); against Candida albicans [3] it was 32 µg/mL (≈ 89.2 µM); against Cryptococcus neoformans it was 4 µg/mL (≈ 11.2 µM).

As to `Fc1ccc2c(c1)C(Cl)=C(CN1CCCC1)CS2`, the MIC in the assay on Candida albicans [1] was 8 µg/mL (≈ 28.2 µM); with Candida albicans [2] it was 64 µg/mL (≈ 226 µM); against Aspergillus fumigatus, above 128 µg/mL; with Candida tropicalis, 16 µg/mL (≈ 56.4 µM); against Candida albicans [3], 8 µg/mL (≈ 28.2 µM); against Cryptococcus neoformans, 4 µg/mL (≈ 14.1 µM).

`Fc1ccc2c(c1)C(Cl)=C(Cn1ccnc1)CS2`: the MIC is 4 µg/mL (≈ 14.2 µM) in the assay with Candida albicans [1]; 64 µg/mL (≈ 228 µM) against Candida albicans [2]; above 128 µg/mL in the assay on Aspergillus fumigatus; 8 µg/mL (≈ 28.5 µM) against Candida tropicalis; 16 µg/mL (≈ 57 µM) with Candida albicans [3]; 32 µg/mL (≈ 114 µM) in the assay on Cryptococcus neoformans.

Turning to `CC(C)NCC1=C(Cl)c2cc(Br)ccc2SC1`, the MIC in the assay on Candida albicans [1] is 4 µg/mL (≈ 12 µM); with Candida albicans [2] it was 16 µg/mL (≈ 48.1 µM); in the assay with Aspergillus fumigatus, above 128 µg/mL; against Candida tropicalis, above 128 µg/mL; against Candida albicans [3], 8 µg/mL (≈ 24 µM); in the assay on Cryptococcus neoformans it was 4 µg/mL (≈ 12 µM).

Turning to `CCN(CC)CC1=C(Cl)c2cc(C)ccc2SC1`, the MIC in the assay with Candida albicans [1] was 32 µg/mL (≈ 114 µM); against Candida albicans [2], 64 µg/mL (≈ 227 µM); against Aspergillus fumigatus, above 128 µg/mL; in the assay on Candida tropicalis it was 64 µg/mL (≈ 227 µM); in the assay with Candida albicans [3] it was 32 µg/mL (≈ 114 µM); against Cryptococcus neoformans, 8 µg/mL (≈ 28.4 µM).

On to `CC(C)N(CC1=C(Cl)c2cc(Cl)ccc2SC1)C(C)C`, for which the MIC in the assay with Candida albicans [1] was 4 µg/mL (≈ 12.1 µM); with Candida albicans [2], 64 µg/mL (≈ 194 µM); in the assay on Aspergillus fumigatus it was above 128 µg/mL; in the assay with Candida tropicalis, 64 µg/mL (≈ 194 µM); in the assay with Candida albicans [3], 4 µg/mL (≈ 12.1 µM); with Cryptococcus neoformans, 64 µg/mL (≈ 194 µM).

Turning to `ClC1=C(CN2CCCC2)CSc2ccc(Cl)cc21`, the MIC in the assay with Candida albicans [1] is 1 µg/mL (≈ 3.33 µM); in the assay with Candida albicans [2] it was above 128 µg/mL; against Aspergillus fumigatus it was above 128 µg/mL; in the assay on Candida tropicalis it was 4 µg/mL (≈ 13.3 µM); against Candida albicans [3] it was 32 µg/mL (≈ 107 µM); against Cryptococcus neoformans, 4 µg/mL (≈ 13.3 µM).

Turning to `CCN(CC)CC1=C(Cl)c2cc(F)ccc2SC1`, the MIC in the assay on Candida albicans [1] was 8 µg/mL (≈ 28 µM); in the assay with Candida albicans [2] it was 64 µg/mL (≈ 224 µM); in the assay with Aspergillus fumigatus, above 128 µg/mL; against Candida tropicalis, 2 µg/mL (≈ 7 µM); with Candida albicans [3], 8 µg/mL (≈ 28 µM); in the assay with Cryptococcus neoformans it was 2 µg/mL (≈ 7 µM).

As for `Cc1ccc2c(c1)C(Cl)=C(CN1CCCCC1)CS2`, the MIC against Candida albicans [1] was 16 µg/mL (≈ 54.4 µM); in the assay on Candida albicans [2], 128 µg/mL (≈ 436 µM); against Aspergillus fumigatus it was above 128 µg/mL; in the assay with Candida tropicalis, 64 µg/mL (≈ 218 µM); in the assay with Candida albicans [3] it was 32 µg/mL (≈ 109 µM); against Cryptococcus neoformans it was 16 µg/mL (≈ 54.4 µM).

Turning to `CC(C)NCC1=C(Cl)c2cc(F)ccc2SC1`, the MIC was 2 µg/mL (≈ 7.36 µM) in the assay with Candida albicans [1]; 64 µg/mL (≈ 235 µM) against Candida albicans [2]; 64 µg/mL (≈ 235 µM) against Aspergillus fumigatus; 2 µg/mL (≈ 7.36 µM) with Candida tropicalis; 8 µg/mL (≈ 29.4 µM) in the assay with Candida albicans [3]; 4 µg/mL (≈ 14.7 µM) against Cryptococcus neoformans.

With `ClC1=C(Cn2ccnc2)CSc2ccc(Br)cc21`, the MIC in the assay with Candida albicans [1] was 16 µg/mL (≈ 46.8 µM); against Candida albicans [2], above 128 µg/mL; in the assay with Aspergillus fumigatus it was above 128 µg/mL; in the assay with Candida tropicalis, above 128 µg/mL; in the assay on Candida albicans [3], 64 µg/mL (≈ 187 µM); with Cryptococcus neoformans, 8 µg/mL (≈ 23.4 µM).

For `ClC1=C(Cn2cncn2)CSc2ccc(Cl)cc21`, the MIC with Candida albicans [1] was 8 µg/mL (≈ 26.8 µM); against Candida albicans [2], 32 µg/mL (≈ 107 µM); against Aspergillus fumigatus, above 128 µg/mL; in the assay with Candida tropicalis it was 32 µg/mL (≈ 107 µM); with Candida albicans [3] it was 16 µg/mL (≈ 53.7 µM); in the assay with Cryptococcus neoformans, 4 µg/mL (≈ 13.4 µM).

Take `CN1CCN(CC2=C(Cl)c3cc(Cl)ccc3SC2)CC1`: the MIC in the assay on Candida albicans [1] was 16 µg/mL (≈ 48.6 µM); against Candida albicans [2], 64 µg/mL (≈ 194 µM); with Aspergillus fumigatus it was above 128 µg/mL; against Candida tropicalis it was 64 µg/mL (≈ 194 µM); with Candida albicans [3] it was 32 µg/mL (≈ 97.2 µM); in the assay with Cryptococcus neoformans it was 4 µg/mL (≈ 12.1 µM).

For the molecule `O=C1CCSc2ccc(Br)cc21`, the MIC in the assay on Candida albicans [1] was 8 µg/mL (≈ 32.9 µM); in the assay on Candida albicans [2], 64 µg/mL (≈ 263 µM); with Aspergillus fumigatus, above 128 µg/mL; in the assay with Candida tropicalis, 16 µg/mL (≈ 65.8 µM); against Candida albicans [3], 32 µg/mL (≈ 132 µM); in the assay with Cryptococcus neoformans, 64 µg/mL (≈ 263 µM).

The values are drawn from ChEMBL document CHEMBL4261620, “Design, synthesis, and biological evaluation of 4-chloro-2H-thiochromenes featuring nitrogen-containing side chains as potent antifungal agents” (Bioorg Med Chem Lett, 2018).
